According to ChEMBL document CHEMBL1155742, “Phomoxanthones A and B, novel xanthone dimers from the endophytic fungus Phomopsis species” (J Nat Prod, 2001):
Values after ≈ are worked out from the molar mass of the structure shown.

Tests used:
Plasmodium falciparum = experiment: Antimalarial activity against multidrug-resistant Plasmodium falciparum K1 by [3H]hypoxanthine uptake; format: functional, organism-based
Procedure, shortened: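 Multidrug-resistant P. falciparum K1 tested in vitro by microculture radioisotope technique. IC50 is the concentration giving 50% reduction of parasite growth, measured as [3H]-hypoxanthine uptake, reported in µg/mL.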

[1] = tested on: Mycobacterium tuberculosis; experiment: Antitubercular activity against Mycobacterium tuberculosis H37Ra by microplate Alamar blue assay; format: functional
Procedure, shortened: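 Growth inhibition of M. tuberculosis H37Ra measured by Microplate Alamar Blue Assay; activity reported as MIC in µg/mL.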

KB = experiment: Cytotoxicity against human KB cells by SRB assay; format: functional, cell-based
Procedure, shortened: (§1)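 Purified compounds tested for cytotoxicity by a colorimetric method on human epidermoid carcinoma KB, human breast cancer BC-1 and African monkey kidney fibroblast Vero cells. Values are IC50 in µg/mL. Ellipticine served as the standard for KB and BC-1.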

[2] = Cytotoxicity against human BC1 cells by SRB assay; format: functional, cell-based; procedure, shortened: as §1
Vero = experiment: Cytotoxicity against african green monkey Vero cells by SRB assay; format: cell-based; conditions: Chlorocebus sabaeus; procedure, shortened: as §1

Row | SMILES | IC50 (Plasmodium falciparum) | MIC [1] | IC50 (KB) | IC50 [2] | IC50 (Vero)
1 | C[C@@H]1CC[C@H]2[C@@H](C)C(=O)O[C@@H]3O[C@@]4(C)CC[C@@H]1[C@]32OO4 [ARTEMISININ] | 0.0011 µg/mL (≈ 0.0039 µM) | – | – | – | –
2 | CC(=O)OC[C@]12Oc3c(-c4ccc(O)c5c4O[C@@]4(COC(C)=O)C(=C(O)C[C@@H](C)[C@H]4OC(C)=O)C5=O)ccc(O)c3C(=O)C1=C(O)C[C@@H](C)[C@H]2OC(C)=O [PHOMOXANTHONE A] | 0.11 µg/mL (≈ 0.147 µM) | 0.5 µg/mL (≈ 0.666 µM) | 0.99 µg/mL (≈ 1.32 µM) | 0.51 µg/mL (≈ 0.679 µM) | 1.4 µg/mL (≈ 1.86 µM)
3 | Cc1c2ccncc2c(C)c2c1[nH]c1ccccc12 [ELLIPTECINE] | – | – | 0.46 µg/mL (≈ 1.87 µM) | 0.6 µg/mL (≈ 2.44 µM) | –
4 | NC[C@H]1O[C@H](O[C@H]2[C@H](O)[C@@H](O[C@H]3O[C@H](CO)[C@@H](O)[C@H](N)[C@H]3O)[C@H](N)C[C@@H]2N)[C@H](O)[C@@H](O)[C@@H]1O.O=S(=O)(O)O [KANAMYCIN SULFATE] | – | 2.5 µg/mL | – | – | –
5 | CC(=O)OC[C@]12Oc3ccc(-c4ccc(O)c5c4O[C@@]4(COC(C)=O)C(=C(O)C[C@@H](C)[C@H]4OC(C)=O)C5=O)c(O)c3C(=O)C1=C(O)C[C@@H](C)[C@H]2OC(C)=O [PHOMOXANTHONE B] | 0.33 µg/mL (≈ 0.44 µM) | 6.25 µg/mL (≈ 8.33 µM) | 4.1 µg/mL (≈ 5.46 µM) | 0.7 µg/mL (≈ 0.932 µM) | 1.8 µg/mL (≈ 2.4 µM)
6 | C[C@@H]1CC(O)=C2C(=O)c3c(O)ccc(-c4ccc(O)c5c4O[C@@]4(CO)C(=C(O)C[C@@H](C)[C@H]4O)C5=O)c3O[C@]2(CO)[C@@H]1O [DEACETYLPHOMOXANTHONE A] | > 20 µg/mL | > 200 µg/mL | > 20 µg/mL | > 20 µg/mL | > 50 µg/mL
7 | NNC(=O)c1ccncc1 [ISONIAZID] | – | 0.05 µg/mL (≈ 0.365 µM) | – | – | –
